These results are taken from ChEMBL document CHEMBL4651341, “The discovery of a novel series of compounds with single-dose efficacy against juvenile and adult Schistosoma species” (PLoS Negl Trop Dis, 2021).

≈ marks a conversion by molar mass, not a printed value.

A short description of data set [1]: Mean plasma concentration at 4h in Swiss albino male mice at […] per compound (administered orally in a mixture of 5 compounds to 3 mice) assessed by LCMS/MS. To be noted: mouse, po. The data set is classed as ADME, organism-based.
Data set [2] in a line: Partition coefficient of compound between n-octanol and PBS (pH7.4). The data set is classed as physicochemical. The note with it: octanol/water, pH 7.4. Put shortly:
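Shake-flask method using octanol and PBS pH 7.4, each pre-saturated with the other. Compound was shaken 2 h at 850 rpm, 25 °C, then the phases were separated by centrifugation and both layers diluted and analysed by LC-MS/MS. LogD = log(octanol AUC × relative dilution / buffer AUC).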

A short description of data set [3]: Concentration of drug in plasma at 4h following oral drug adminstration at given dose. Determined by LCMS/MS. The format is ADME, organism-based. The note with it: CD1, mouse. Put shortly: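 Plasma sampled from the mice of the efficacy experiments, each animal sampled once: one animal per group at 1, 4 and 8 h, two per group at 24 h. Plasma prepared by acetonitrile protein precipitation and analysed by LC-MS against a 10-point calibration line spiked in blank matrix, with QCs at three or more levels.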

Data set [4] concerns Schistosoma mansoni. In words: Percentage of worms remaining following treatment of female CD1 mice infected with S. mansoni worms (21 day old - juvenile or 42 day old - adult) with compound by oral gavage. Worms were recovered by portal perfusion with citrate saline 8-14 days post treatment and counted. Percentages are from a mean of 5 or 6 animals. The arrangement: concentration or dose not given beside the values. The format is functional, Mus musculus. Put shortly:
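Female CD1 mice were infected subcutaneously with 150 cercariae and treated at day 21 (juvenile) or day 42 (adult). Single oral gavage, or two doses 12 h apart, given in 7% Tween-80/3% ethanol/water (sonicated) or in 1:19 DMSO:corn oil. Controls received vehicle only. Worm recoveries are group means, n = 5–6.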

Data set [5] can be described thus: Concentration required to kill 50% HepG2 cells as detected by MTT staining. The data set is classed as toxicity, cell-based. The note with it: homo sapiens, read-out: TC50 (the source's name).
A short description of data set [6]: Mean oral bioavailability in Swiss albino male mice at […] per compound (administered in a mixture of 5 compounds to 3 mice) assessed by LCMS/MS. Note: dose 2.5 mg/kg. The format is ADME, organism-based. To be noted: mouse, in vivo.
Data set [7] in a line: Mean time to peak plasma concentration in Swiss albino male mice at […] per compound (administered orally in a mixture of 5 compounds to 3 mice) assessed by LCMS/MS. The format is ADME, organism-based. The note with it: mouse, po.
A short description of data set [8]: Plasma protein binding determined at 10uM by LC-MS/MS. The data set is classed as ADME, cell-free. In short, it runs like this: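 Equilibrium dialysis of plasma spiked at 10 µM (0.1% DMSO) against PBS pH 7.4, 6 h at 37 °C, duplicates. Both chambers analysed by LC-MS/MS after acetonitrile precipitation. % free = buffer/plasma area ratio; recovery also calculated.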

Data set [9] in a line: Mean AUC inf in Swiss albino male mice at 1 mg/kg per compound (administered iv in a mixture of 5 compounds to 3 mice) assessed by LCMS/MS. The data set is classed as ADME, organism-based. The note with it: male, Swiss albino, mouse, in vivo. Put shortly:
(§1)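 Male Swiss albino mice (~30 g), 3 per experiment, mostly dosed as mixtures of 5 compounds iv via the lateral tail vein. Vehicle: 10% DMSO/90% 50 mM Na2HPO4 with 0.5% Tween-80. Blood sampled at 5, 15, 30 min and 1, 2, 4, 8, 24 h. Plasma stored at −20 °C and quantified by LC-MS after acetonitrile precipitation.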

Data set [10] is described as follows: Mean observed clearance in Swiss albino male mice at 1 mg/kg per compound (administered iv in a mixture of 5 compounds to 3 mice) assessed by LCMS/MS. The format is ADME, organism-based. To be noted: male, Swiss albino, mouse, in vivo, read-out: Clearance (converted). In short, it runs like this: as §1
Data set [11] in a line: Mean volume of distribution at steady state in Swiss albino male mice at 1 mg/kg per compound (administered iv in a mixture of 5 compounds to 3 mice) assessed by LCMS/MS. The data set is classed as ADME, organism-based. To be noted: mouse, in vivo, read-out: Volume. Put shortly: (§2)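 Male Swiss albino mice (~30 g), 3 per experiment, mostly dosed as mixtures of 5 compounds iv via the lateral tail vein. Vehicle: 10% DMSO/90% 50 mM Na2HPO4 with 0.5% Tween-80. Plasma stored at −20 °C and quantified by LC-MS after acetonitrile precipitation.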

Data set [12] in a line: Mean half-life in Swiss albino male mice at 1 mg/kg per compound (administered iv in a mixture of 5 compounds to 3 mice) assessed by LCMS/MS. The format is ADME, organism-based. To be noted: mouse, in vivo. Put shortly: as §2
A short description of data set [13]: Mean plasma concentration at 24h in Swiss albino male mice at […] per compound (administered orally in a mixture of 5 compounds to 3 mice) assessed by LCMS/MS. The format is ADME, organism-based. The note with it: mouse, po.
Data set [14] is described as follows: Percentage of parent compound remaining after incubation for 30 minutes with cyropreserved human hepatocytes at a concentration of 1uM compound and 1 million cells/uL, determined by LCMS/MS. The data set is classed as ADME, tissue-based, Hepatocyte. The note with it: cryopreserved human hepatocytes, read-out: Stability. In short, it runs like this:
(§3)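 Compound was incubated at 1 µM final (2 µM working solution mixed 1:1 with hepatocyte suspension) in supplemented KHB pH 7.4. Conditions: 37 °C, 5% CO2, gentle mixing, duplicates. Reaction quenched with ice-cold acetonitrile containing standard; analysed by LC-MS/MS. % remaining = AUC at t / AUC at T0.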

A short description of data set [15]: Percentage of parent compound remaining after incubation for 30 minutes with cyropreserved mouse hepatocytes at a concentration of 1uM compound and […], determined by LCMS. The data set is classed as ADME, tissue-based, Hepatocyte. The note with it: cryopreserved mouse hepatocytes, read-out: Stability. Put shortly: as §3
Data set [16] in a line: Solubility at 25 degC of compound (diluted from DMSO) in PBS at pH 7.4 determined after 24h (1h sonication, 22h shaking, 1h sonication) by LCMS/MS. The data set is classed as physicochemical.
Data set [17] relates to Schistosoma mansoni. In words: Concentration required to kill 50% of 42 day old worms 5 days after drug treatment. The data set is classed as functional, organism-based. To be noted: Puerto Rican, 120 h. Put shortly: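 Adult S. mansoni were perfused from CD1 mice 6 weeks post-infection and washed. They were cultured 3 pairs per well in 1 mL DMEM with 2 mM glutamine, penicillin/streptomycin and 10% FCS […] at 37 °C, 5% CO2. Viability of individual worms was scored on day 5 (120 h).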

For data set [18], the system named is Schistosoma mansoni. Put plainly: Concentration required to kill 50% of 21 day old worms 5 days after drug treatment. To be noted: Puerto Rican, 120 h. The data set is classed as functional, organism-based. Put shortly: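 Juvenile S. mansoni (Puerto Rican strain) were perfused from CD1 mice 3 weeks post-infection and washed. They were cultured 6–8 per well in 200 µL DMEM with 2 mM glutamine, penicillin/streptomycin and 10% FCS at 37 °C, 5% CO2. Viability of individual worms was scored on day 5 after dosing (120 h).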

Data set [19] is described as follows: Percentage of parent compound remaining after incubation for 90 minutes with cyropreserved human hepatocytes at a concentration of 1uM compound and 1 million cells/uL, determined by LCMS/MS. The format is ADME, tissue-based, Hepatocyte. The note with it: cryopreserved human hepatocytes, read-out: Stability. Put shortly:
as §3

Data set [20] is described as follows: Percentage of parent compound remaining after incubation for 90 minutes with cyropreserved mouse hepatocytes at a concentration of 1uM compound and […], determined by LCMS. The data set is classed as ADME, tissue-based, Hepatocyte. To be noted: cryopreserved mouse hepatocytes, read-out: Stability. In short, it runs like this:
as §3

The mark [21] stands for this setting: male, Swiss albino, read-out: Bioavailability.

For `Fc1ccc(-c2cn3c(-c4ccc5[nH]ncc5c4F)c(C(F)(F)F)nc3cn2)cc1C(F)(F)F`, the concentration at 4 h in [1] was determined as 298 ng/mL; in data set [3] it was 1500 ng/mL. Besides, in data set [2], the Lipophilicity was 5.29 =. In addition, the Efficacy in data set [4] amounted to 1.84%. Moreover, the CC50 in data set [5] turned out to be 16.6 µM.
As a reminder, the Tmax is the time at which the peak concentration occurs. Turning to `Fc1ccc(-c2cn3c(-c4ccc5[nH]ncc5c4F)c(C(F)(F)F)nc3cn2)cc1C(F)(F)C(F)(F)F`, the bioavailability in data set [6] is 170%. In addition, the concentration at 4 h amounted to 359 ng/mL in data set [1] and 556 ng/mL in data set [3]. Moreover, the Tmax in data set [7] worked out at 120 min. This molecule registered a Binding in data set [8] (mouse) of 100%. For the same molecule, the Lipophilicity in [2] is reported as 5.6 =. The Efficacy in [4] amounted to 1.84%. Moreover, the CC50 in data set [5] came to 11.7 µM.
One may read the AUC(0-inf) as total exposure, with the tail of the curve extrapolated. What is called clearance is the volume of plasma or blood freed of the substance per unit of time. As usually defined, the half-life is the time in which the quantity being followed falls by half. What is called solubility (kinetic) is solubility judged after dilution from a stock solution rather than from solid. What is called EC50 is the concentration at which the effect is half-maximal. Turning to `CC(C)c1nc2cnc(-c3cccc(C(F)(F)F)c3)cn2c1-c1ccc2[nH]ncc2c1F`, the bioavailability in data set [6] (setting [21]) came out at 63.2%. Besides, the AUC(0-inf) in data set [9] was 929 ng·h/mL. In [10], the clearance was 9.15 mL/min/kg. Besides, in data set [11], the Vd came out at 3.44 L/kg. Further, the half-life in data set [12] was 362 min. The concentration at 24 h in [13] turned out to be 18 ng/mL. Also, the concentration at 4 h in [1] came to 194 ng/mL. For the same molecule, the Tmax in data set [7] was 30 min. The figures for the remaining at 0.5 h, 1 µM in data set [14] and in data set [15] were 83.1% and 93.9%, respectively. For the same molecule, the Binding came to 99.997% in data set [8] (human) and 99.975% in [8] (mouse). In addition, the Lipophilicity in data set [2] is listed as 4.56 =. Besides, in data set [16], the solubility (kinetic) at 24 h came to 1.52 µM (≈ 0.668 µg/mL). The EC50 in [17] amounted to 30.7 nM; in [18], 51.7 nM. The CC50 in data set [5] came to 15.1 µM.
As for `CC(C)c1cc(-c2cn3c(-c4ccc5[nH]ncc5c4F)c(C(C)C)nc3cn2)ccc1F`, in data set [6] (setting [21]), the bioavailability worked out at 64%. Besides, in data set [9], the AUC(0-inf) was 558 ng·h/mL. In addition, in data set [10], the clearance was 15 mL/min/kg. In [11], the Vd was found to be 4.48 L/kg. The half-life in [12] is 341 min. Moreover, the concentration at 24 h in [13] is 4.17 ng/mL. Further, the concentration at 4 h in data set [1] was determined as 119 ng/mL. In data set [7], the time of peak concentration (Tmax) was 30 min. In addition, the remaining at 1.5 h, 1 µM in [19] stood at 37.7%; in data set [20] it was 46.2%. The molecule further yielded a kinetic solubility at 24 h in [16] of 0.784 µM (≈ 0.338 µg/mL). Further, the results for the EC50 in [17] and in data set [18] were 3.98 nM and 4.96 nM, respectively. In addition, the CC50 in data set [5] is 11 µM.
